Experimental data published in ChEMBL document CHEMBL1155802, “Synthesis, DNA binding, and cytotoxic evaluation of new analogs of diallyldisulfide, an active principle of garlic” (Bioorg Med Chem, 2008).

Columns and labels:
Rattus norvegicus [1] = assay: Decrease in serum triglyceride level in hypercholesterolemic Wistar rat at 20 mg/kg, po for 1 week with diet; type: functional
In short: (§1)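 Adult male Wistar rats (100–120 g) were used, six per group. They received 5% cholesterol diet for 1 week, then cholesterol-rich diet plus compound at 20 mg/Kgwt, as a suspension in water, po, during week 2. Controls were saline-fed and cholesterol-only groups. Hepatic and serum cholesterol and triglycerides were measured by enzymatic assays. Values are mean ± SE from duplicate assays, compared with the hypercholesterolemic group.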

Rattus norvegicus [2] = assay: Decrease in hepatic triglyceride level in hypercholesterolemic Wistar rat at 20 mg/kg, po for 1 week with diet; type: functional; in short: as §1
Rattus norvegicus [3] = assay: Decrease in serum cholesterol level in hypercholesterolemic Wistar rat at 20 mg/kg, po for 1 week with diet; type: functional; in short: as §1
Rattus norvegicus [4] = assay: Decrease in hepatic cholesterol level in hypercholesterolemic Wistar rat at 20 mg/kg, po for 1 week with diet; type: functional; in short: as §1
DNA [5] = assay: Binding affinity to calf thymus DNA assessed as change in melting temperature by thermal denaturation assay; type: nucleic-acid assay; conditions: Bos taurus
[6] = Binding affinity to AT(d(AT)10) oligonucleotide assessed as melting temperature at pH 7.4 by thermal denaturation assay
DNA [7] = assay: Binding affinity to calf thymus DNA assessed as melting temperature at pH 7.4 by thermal denaturation assay; type: nucleic-acid assay; conditions: Bos taurus
[8] = Binding affinity to GC(d(GC)7) oligonucleotide assessed as melting temperature at pH 7.4 by thermal denaturation assay
[9] = Binding affinity to AT(d(AT)10) oligonucleotide assessed as change in melting temperature by thermal denaturation assay
Hepatocyte = assay: Cytotoxicity against rat primary hepatocytes after 24 hrs by MTT assay; type: cell-based
In short: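 Hepatocytes were isolated from rat liver and cultured in DMEM with 10% FBS at 37 °C under 5% CO2/[…]. Cells were seeded at 1×10^5 cells/ml and exposed to analog at 1–1000 µM for 24 h. MTT was then added for 4 h, formazan was dissolved in DMSO, and A540 was read. Each dose was run in triplicate, and IC50 was derived from mean OD versus concentration curves.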

[10] = Binding affinity to GC(d(GC)7) oligonucleotide assessed as change in melting temperature by thermal denaturation assay
DNA [11] = assay: Binding affinity to calf thymus DNA assessed as binding constant at DNA melting temperature at 12.5 uM; type: nucleic-acid assay; conditions: Bos taurus
In short: (§2)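 Binding constants came from absorbance at 260 nm versus temperature, 25 to 100 °C at 1 °C/min. Conditions were 20 mM sodium phosphate pH 7.4, 100 mM NaCl, 2.5 μM DNA (bp) and a saturating 12.5 μM analog.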

[12] = Binding affinity to GC(d(GC)7) oligonucleotide assessed as binding constant at DNA melting temperature at 12.5 uM; in short: as §2

Structure (SMILES)	ΔTm (DNA [5])	Tm [6]	Tm (DNA [7])	Tm [8]	ΔTm [9]	ΔTm [10]	K (DNA [11])	K [12]	Activity (Rattus norvegicus [1])	Activity (Rattus norvegicus [2])	Activity (Rattus norvegicus [3])	Activity (Rattus norvegicus [4])	IC50 (Hepatocyte)
C=CCS[S+]([O-])CC=C (configuration not stated) [ALLICIN]									36.86 mg/dL	20.34 mg/dL	42.69 mg/dL	2.15 mg/dL	
FC(F)(F)c1ccc(/C=C/CSSC/C=C/c2ccc(C(F)(F)F)cc2)cc1	5 °C	52 °C	78 °C	91 °C	0 °C	4 °C			35.09 mg/dL	20.57 mg/dL	42.69 mg/dL	2.12 mg/dL	140 µM
CC[C@H](C)C(=O)O[C@H]1C[C@@H](C)C=C2C=C[C@H](C)[C@H](CC[C@@H]3C[C@@H](O)CC(=O)O3)[C@H]21 [LOVASTATIN]									31.98 mg/dL	17.35 mg/dL	36.21 mg/dL	1.6 mg/dL	
Fc1ccc(/C=C/CSSC/C=C/c2ccc(F)cc2)cc1	6 °C	51 °C	79 °C	92 °C	-1 °C	5 °C			35.54 mg/dL	21.03 mg/dL	42.15 mg/dL	2.07 mg/dL	155 µM
O=[N+]([O-])c1ccc(/C=C/CSSC/C=C/c2ccc([N+](=O)[O-])cc2)cc1	7 °C	52 °C	80 °C	94 °C	0 °C	7 °C			33.32 mg/dL	19.8 mg/dL	38.37 mg/dL	1.97 mg/dL	335 µM

Now from value to compound, other results behind:

ΔTm (DNA [5])	Tm [6]	Tm (DNA [7])	Tm [8]	ΔTm [9]	ΔTm [10]	K (DNA [11])	K [12]	Structure (SMILES)	Activity (Rattus norvegicus [1])	Activity (Rattus norvegicus [2])	Activity (Rattus norvegicus [3])	Activity (Rattus norvegicus [4])	IC50 (Hepatocyte)
8 °C	49 °C	81 °C	93 °C	-3 °C	6 °C	4.03 ×10⁵ /M	6.9 ×10⁶ /M	Clc1ccccc1/C=C/CSSC/C=C/c1ccccc1Cl	32.87 mg/dL	19.28 mg/dL	37.29 mg/dL	1.87 mg/dL	425 µM
8 °C	51 °C	81 °C	93 °C	-1 °C	6 °C			Clc1ccc(/C=C/CSSC/C=C/c2ccc(Cl)cc2Cl)c(Cl)c1	34.65 mg/dL	20.61 mg/dL	42.15 mg/dL	2.04 mg/dL	350 µM
7 °C	52 °C	80 °C	92 °C	0 °C	5 °C			Brc1ccccc1/C=C/CSSC/C=C/c1ccccc1Br	35.54 mg/dL	21.41 mg/dL	41.07 mg/dL	2.07 mg/dL	365 µM
8 °C	50 °C	81 °C	93 °C	-2 °C	6 °C			Brc1ccc(/C=C/CSSC/C=C/c2ccc(Br)cc2Br)c(Br)c1	34.65 mg/dL	21.79 mg/dL	41.61 mg/dL	2.12 mg/dL	275 µM
